Data set [1] can be described thus: (§1) Half life was administered by using 20%aqueous hydroxypropyl-beta-cyclodextrin (HPbetaCD) as vehicle to nude mice at a dose of 25mpk,. In kind it is organism-based.
The nature of data set [2]: (§2) Area under curve was determined using 20%aqueous hydroxypropyl-beta-cyclodextrin (HPbetaCD) as vehicle. Compound was administered orally to nude mice at a dose of 25 mg/kg. In kind it is organism-based. The arrangement: dose 25 mg/kg. An outline of the steps: (§3)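 Nude mice were dosed at 25 mpk, intravenously or orally as the line states, in 20% aqueous hydroxypropyl-β-cyclodextrin or 0.4% aqueous methyl cellulose. Serum was sampled over 24 h. Each time point came from sera of different animals.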

Data set [3] is described as follows: (§4) Area under curve was determined using 20%aqueous hydroxypropyl-beta-cyclodextrin (HPbetaCD) as vehicle. Compound was administered intravenously to nude mice at a dose of 25 mg/kg. The arrangement: dose 25 mg/kg. In kind it is organism-based. An outline of the steps:
as §3

The nature of data set [4]: Maximum concentration (Cmax) using 20%aqueous hydroxypropyl-beta-cyclodextrin (HPbetaCD) as vehicle. compound was administered orally to nude mice at a dose of 25 mg/kg. In kind it is ADME, organism-based. The arrangement: dose 25 mg/kg, route oral. The following applies: mouse, in vivo, po. An outline of the steps:
as §3

Data set [5] can be described thus: Maximum concentration (Cmax) using 20%aqueous hydroxypropyl-beta-cyclodextrin (HPbetaCD) as vehicle. compound was administered intravenously to nude mice at a dose of 25 mg/kg. In kind it is ADME, organism-based. Set-up: dose 25 mg/kg, route intravenous. The following applies: mouse, in vivo, iv. An outline of the steps: as §3
In data set [6] the test system is Mus musculus. As to the kind of experiment: (§5) Bioavailability in mouse (nude) using 20% aqueous hydroxypropyl-beta-cyclodextrin (HPbetaCD) as vehicle 25 mg/kg. In kind it is organism-based.
A short description of data set [7]: as §5. In kind it is ADME, organism-based. The following applies: nude, in vivo.
The nature of data set [8]: Area under curve was determined using 20%aqueous hydroxypropyl-beta-cyclodextrin (HPbetaCD) as vehicle. Compound was administered intravenously to nude mice at a dose of 25 mg/kg (run time 7 hr). In kind it is ADME, organism-based. The following applies: mouse, in vivo, iv. Set-up: dose 25 mg/kg, route intravenous. Summed up:
(§6)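 Nude mice received 25 mpk in 20% aqueous hydroxypropyl-β-cyclodextrin, by the route the line gives. Serum was collected over a shortened 7-h run rather than 24 h. Each time point used sera from different animals.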

The nature of data set [9]: as §1. In kind it is ADME, organism-based. The following applies: mouse, in vivo, 25 mg/kg.
Data set [10] is described as follows: Area under curve was determined using 20%aqueous hydroxypropyl-beta-cyclodextrin (HPbetaCD) as vehicle. Compound was administered orally to nude mice at a dose of 25 mg/kg (run time 7 hr). The following applies: mouse, in vivo, po. The arrangement: dose 25 mg/kg, route oral. In kind it is ADME, organism-based. An outline of the steps:
as §6

The subject of data set [11] is NIH-3T3 (Mus musculus). Kind of data set: inhibition of tumor colony formation in soft agar.
For data set [12], the target named is T1, Protein farnesyltransferase (Homo sapiens, UniProt P49354+P49356). Kind of data set: Effect on Ras processing in Cos-1 monkey kidney cells expressing either H-Ras-Val 12-CVLS or H-Ras-Val12. In kind it is functional, cell-based, Cercopithecidae. Summed up:
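Ras processing was tested in Cos-1 monkey kidney cells transiently expressing H-Ras-Val12-CVLS or H-Ras-Val12. IC50 values are single-point determinations.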

Data set [13] deals with NIH-3T3 (Mus musculus). Kind of data set: Inhibition of tumor colony formation in soft agar.
Data set [14] in a line: Maximum concentration (Cmax) using 0.4% Methyl cellulose (MC) as vehicle. compound was administered orally to nude mice at a dose of 25 mg/kg. In kind it is ADME, organism-based. Set-up: dose 25 mg/kg, route oral. The following applies: mouse, in vivo, po. An outline of the steps: as §3
The nature of data set [15]: Area under curve was determined using 0.4% Methyl cellulose (MC) as vehicle. Compound was administered intravenously to nude mice at a dose of 25 mg/kg. The settings on record: mouse, in vivo, iv. The arrangement: dose 25 mg/kg, route intravenous. In kind it is ADME, organism-based. Summed up: as §3
The nature of data set [16]: Maximum concentration (Cmax) using 0.4% Methyl cellulose (MC) as vehicle. compound was administered intravenously to nude mice at a dose of 25 mg/kg. Set-up: dose 25 mg/kg, route intravenous. The settings on record: mouse, in vivo, iv. In kind it is ADME, organism-based. An outline of the steps: as §3
Data set [17] in a line: Area under curve was determined using 0.4% Methyl cellulose (MC) as vehicle. Compound was administered orally to nude mice at a dose of 25 mg/kg. In kind it is ADME, organism-based. Set-up: dose 25 mg/kg, route oral. The following applies: mouse, in vivo, po. An outline of the steps:
as §3

A short description of data set [18]: Half life was administered by using 0.4% Methyl cellulose (MC) as vehicle to nude mice at a dose of 25mpk. The settings on record: mouse, in vivo, 25 mg/kg.
The nature of data set [19]: Bioavailability in mouse (nude) (dose 0.4% Methylcellulose (MC) as vehicle 25 mg/kg). In kind it is ADME, organism-based. The following applies: in vivo.
Data set [20] can be described thus: as §2. In kind it is ADME, organism-based. Set-up: dose 25 mg/kg, route oral. The settings on record: mouse, in vivo, po. An outline of the steps: as §3
Data set [21] in a line: as §4. In kind it is ADME, organism-based. The arrangement: dose 25 mg/kg, route intravenous. The following applies: mouse, in vivo, iv. Summed up:
as §3

Data set [22] in a line: Area under curve was determined using 20%aqueous hydroxypropyl-beta-cyclodextrin (HPbetaCD) as vehicle. Compound was administered orally to nude mice at a dose of 25 mg/kg (Run time = 7 hr). In kind it is ADME, organism-based. The arrangement: dose 25 mg/kg, route oral. The following applies: mouse, in vivo, po. Summed up:
as §6

Data set [23] in a line: Maximum concentration (Cmax) using 0.4% Methyl cellulose (MC) as vehicle. compound was administered orally to nude mice at a dose of 25 mg/kg (micronized sample). In kind it is ADME, organism-based. Set-up: dose 25 mg/kg, route oral. The settings on record: mouse, in vivo, po. Summed up: (§7)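 A micronized sample was given orally at 25 mpk to nude mice in 0.4% aqueous methyl cellulose. Serum was collected over 24 h, with separate animals for each time point.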

A short description of data set [24]: Percent bioavailability was administered by using 0.4% Methyl cellulose (MC) as vehicle to nude mice at a dose of 25 mg/kg (micronized sample). In kind it is ADME, organism-based. The settings on record: mouse, in vivo, read-out: Bioavailabiility. An outline of the steps: as §7
The target in data set [25] is T1, Protein farnesyltransferase. Kind of data set: Inhibition of Hras Farnesyl protein transferase (FPT). In kind it is protein-complex assay.
Data set [26] can be described thus: Area under curve was determined using 0.4% Methyl cellulose (MC) as vehicle. Compound was administered orally to nude mice at a dose of 25 mg/kg (micronized sample). In kind it is ADME, organism-based. Set-up: dose 25 mg/kg, route oral. The settings on record: mouse, in vivo, po. Summed up: as §7

pIC50: −log10 of the molar value.

In the case of `NCC(=O)N1CCC(CC(=O)N2CCC([C@H]3c4ncc(Br)cc4CCc4cc(Cl)cc(Br)c43)CC2)CC1`, the T1/2 in data set [1] amounted to 1.4 h. The figures for the AUC in data set [2] and in [3] were 5840 ng·h/mL and 125000 ng·h/mL, respectively. The Cmax (commonly the peak of the concentration-time curve) came out at 2.92 µM in [4] and 80 µM in data set [5]. Further, the bioavailability in data set [6] was 4.7%.
Consider `O=C(CC1CCN(C(=O)Cn2cncn2)CC1)N1CCC([C@H]2c3ncc(Br)cc3CCc3cc(Cl)cc(Br)c32)CC1`, for which the bioavailability in data set [7] came to 19.5%. Moreover, the AUC at 7 h in [8] was found to be 10100 ng·h/mL; in data set [10] it was 1970 ng·h/mL. Further, in [9], the half-life (commonly how long it takes for the measured level to halve) was 0.28 h. For the same compound, the figures for the Cmax in data set [4] and in data set [5] were 2.15 µM and 22.6 µM, respectively. For the same compound, the figures for the pIC50 in data set [11] and in [12] were 6.96 and more than 8.00, respectively.
`NS(=O)(=O)N1CCC(CC(=O)N2CCC([C@H]3c4ncc(Br)cc4CCc4cc(Cl)cc(Br)c43)CC2)CC1`: the T1/2 in [1] was 1.5 h. In addition, the AUC in [2] was 5600 ng·h/mL; in data set [3] it was 26100 ng·h/mL. Besides, the results for the Cmax in [4] and in data set [5] were 3.6 µM and 30 µM, respectively. Moreover, the bioavailability in data set [6] came to 22%. In addition, the pIC50 (usually the IC50 on a negative log10 scale, so that one unit is a factor of ten) in data set [11] is 6.70.
Take `N#CCC(=O)N1CCC(CC(=O)N2CCC([C@H]3c4ncc(Br)cc4CCc4cc(Cl)cc(Br)c43)CC2)CC1`: the values for the pIC50 in data set [13] and in data set [12] were 6.92 and more than 8.00, respectively. For the same compound, the values for the Cmax in data set [14] and in data set [16] were 0.33 µM and 23.4 µM, respectively. Further, the values for the AUC in [15] and in [17] were 4090 ng·h/mL and 350 ng·h/mL, respectively. Moreover, the half-life in data set [18] was 0.76 h. The bioavailability in [19] was determined as 8.6%.
Consider `CS(=O)(=O)N1CCC(CC(=O)N2CCC([C@H]3c4ncc(Br)cc4CCc4cc(Cl)cc(Br)c43)CC2)CC1`, for which the T1/2 in data set [1] turned out to be 0.53 h. Moreover, the AUC was determined as 950 ng·h/mL in [2] and 9520 ng·h/mL in data set [3]. Further, the Cmax in data set [4] was found to be 1.3 µM; in data set [5] it was 30 µM. Moreover, in data set [6], the bioavailability was 10%.
Consider `NC(=O)N1CCC(CC(=O)N2CCC([C@H]3c4ncc(Br)cc4CCc4cc(Cl)cc(Br)c43)CC2)CC1` [LONAFARNIB], for which the bioavailability in data set [7] is 75.8%. The Cmax came to 16.6 µM in data set [14], 8.84 µM in data set [4] and 20 µM in data set [5]. In data set [9], the half-life was 1.4 h. Moreover, the AUC in data set [20] was 24100 ng·h/mL; in data set [17] it was 41400 ng·h/mL; in [21], 31800 ng·h/mL. The compound further gave a pIC50 in data set [11] of 7.12.
For `CN(C)C(=O)C(=O)N1CCC(CC(=O)N2CCC([C@H]3c4ncc(Br)cc4CCc4cc(Cl)cc(Br)c43)CC2)CC1`, in data set [7], the bioavailability was found to be 30%. The AUC at 7 h in [22] is 2260 ng·h/mL. The same compound had a half-life in [9] of 1.04 h. For the same compound, the Cmax in [4] came to 3.2 µM; in data set [5], 26.3 µM. Besides, the AUC in data set [21] amounted to 7530 ng·h/mL. In addition, the results for the pIC50 in data set [11] and in data set [12] were 6.92 and 8.00, respectively.
For `O=C(CC1CCN(C(=O)c2ccc[n+]([O-])c2)CC1)N1CCC([C@H]2c3ncc(Br)cc3CCc3cc(Cl)cc(Br)c32)CC1`, the bioavailability in [7] was determined as 113%; in data set [24], 9.28%; in [19], 5.81%. Also, the Cmax in data set [23] was determined as 2.27 µM; in data set [14], 0.75 µM; in data set [4], 16.2 µM; in data set [16], 52.3 µM; in data set [5] it was 52.3 µM. For the same compound, the values for the pIC50 in [13], in data set [25] and in data set [12] were 6.78, 8.68 and 8.15, respectively. Also, the AUC in [15] was found to be 62000 ng·h/mL; in data set [26], 5750 ng·h/mL; in [20] it was 70100 ng·h/mL; in data set [17], 3600 ng·h/mL; in data set [21] it was 62000 ng·h/mL. The compound further had a half-life in data set [9] of 1.42 h.
With `O=C(CC1CCN(C(=O)c2cc[n+]([O-])cc2)CC1)N1CCC([C@H]2c3ncc(Br)cc3CCc3cc(Cl)cc(Br)c32)CC1`, the bioavailability in data set [7] was 115%; in data set [19], 14.6%. Moreover, the Cmax in data set [14] worked out at 1.07 µM; in [4], 9.81 µM; in [16], 19.8 µM; in data set [5], 19.8 µM. Further, the AUC in data set [15] came to 13700 ng·h/mL; in data set [20] it was 15700 ng·h/mL; in [17], 2000 ng·h/mL; in data set [21], 13700 ng·h/mL. Also, the half-life in data set [9] was 1.2 h.

These data come from ChEMBL document CHEMBL1132302, “Identification of pharmacokinetically stable 3, 10-dibromo-8-chlorobenzocycloheptapyridine farnesyl protein transferase inhibitors with potent enzyme and cellular activities” (J Med Chem, 1999).
